According to ChEMBL document CHEMBL4396947, “Synthesis and characterization of novel isoform-selective IP6K1 inhibitors” (Bioorg Med Chem Lett, 2019):
Converted amounts (≈) assume the structure as drawn.

Columns and labels:
[1] = target: Ribosomal protein S6 kinase alpha-1 (Homo sapiens) (UniProt Q15418); assay: Inhibition of recombinant full length human RSK1 assessed as residual activity at 10 uM using KKKNRTLSVA as substrate incubated for 40 mins in presence of [gamma-33P]ATP at Km concentration by radiometric assay relative to control
Sequence of Ribosomal protein S6 kinase alpha-1 (Homo sapiens) (Q15418 whole entry): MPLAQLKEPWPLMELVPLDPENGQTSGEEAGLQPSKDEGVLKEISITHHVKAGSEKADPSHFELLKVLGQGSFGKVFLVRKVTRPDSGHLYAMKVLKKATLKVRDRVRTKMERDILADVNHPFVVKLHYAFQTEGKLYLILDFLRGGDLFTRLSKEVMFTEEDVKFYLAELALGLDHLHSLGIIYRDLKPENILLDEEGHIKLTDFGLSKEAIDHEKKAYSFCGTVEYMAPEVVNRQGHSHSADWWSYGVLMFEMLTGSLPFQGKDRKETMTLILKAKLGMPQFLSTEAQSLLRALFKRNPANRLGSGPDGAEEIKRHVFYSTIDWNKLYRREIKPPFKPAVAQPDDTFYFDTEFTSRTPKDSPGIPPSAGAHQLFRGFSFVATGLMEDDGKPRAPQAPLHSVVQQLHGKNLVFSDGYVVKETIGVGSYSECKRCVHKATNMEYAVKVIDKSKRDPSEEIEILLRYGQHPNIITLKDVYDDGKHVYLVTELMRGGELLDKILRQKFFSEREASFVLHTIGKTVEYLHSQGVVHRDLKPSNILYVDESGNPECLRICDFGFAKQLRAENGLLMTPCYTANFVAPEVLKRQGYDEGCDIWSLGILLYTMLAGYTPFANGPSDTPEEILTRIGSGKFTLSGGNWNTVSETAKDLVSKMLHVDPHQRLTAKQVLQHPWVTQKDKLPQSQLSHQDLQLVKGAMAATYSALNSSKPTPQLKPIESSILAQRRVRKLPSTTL

[2] = target: Platelet-derived growth factor receptor beta (Homo sapiens) (UniProt P09619); assay: Inhibition of recombinant human PDGFRbeta (557 to end residues) assessed as residual activity at 10 uM using poly (Glu,Tyr) 4:1 as substrate incubated for 40 mins in presence of [gamma-33P]ATP at Km concentration by radiometric assay relative to control
Sequence of Platelet-derived growth factor receptor beta (Homo sapiens) (P09619 whole entry): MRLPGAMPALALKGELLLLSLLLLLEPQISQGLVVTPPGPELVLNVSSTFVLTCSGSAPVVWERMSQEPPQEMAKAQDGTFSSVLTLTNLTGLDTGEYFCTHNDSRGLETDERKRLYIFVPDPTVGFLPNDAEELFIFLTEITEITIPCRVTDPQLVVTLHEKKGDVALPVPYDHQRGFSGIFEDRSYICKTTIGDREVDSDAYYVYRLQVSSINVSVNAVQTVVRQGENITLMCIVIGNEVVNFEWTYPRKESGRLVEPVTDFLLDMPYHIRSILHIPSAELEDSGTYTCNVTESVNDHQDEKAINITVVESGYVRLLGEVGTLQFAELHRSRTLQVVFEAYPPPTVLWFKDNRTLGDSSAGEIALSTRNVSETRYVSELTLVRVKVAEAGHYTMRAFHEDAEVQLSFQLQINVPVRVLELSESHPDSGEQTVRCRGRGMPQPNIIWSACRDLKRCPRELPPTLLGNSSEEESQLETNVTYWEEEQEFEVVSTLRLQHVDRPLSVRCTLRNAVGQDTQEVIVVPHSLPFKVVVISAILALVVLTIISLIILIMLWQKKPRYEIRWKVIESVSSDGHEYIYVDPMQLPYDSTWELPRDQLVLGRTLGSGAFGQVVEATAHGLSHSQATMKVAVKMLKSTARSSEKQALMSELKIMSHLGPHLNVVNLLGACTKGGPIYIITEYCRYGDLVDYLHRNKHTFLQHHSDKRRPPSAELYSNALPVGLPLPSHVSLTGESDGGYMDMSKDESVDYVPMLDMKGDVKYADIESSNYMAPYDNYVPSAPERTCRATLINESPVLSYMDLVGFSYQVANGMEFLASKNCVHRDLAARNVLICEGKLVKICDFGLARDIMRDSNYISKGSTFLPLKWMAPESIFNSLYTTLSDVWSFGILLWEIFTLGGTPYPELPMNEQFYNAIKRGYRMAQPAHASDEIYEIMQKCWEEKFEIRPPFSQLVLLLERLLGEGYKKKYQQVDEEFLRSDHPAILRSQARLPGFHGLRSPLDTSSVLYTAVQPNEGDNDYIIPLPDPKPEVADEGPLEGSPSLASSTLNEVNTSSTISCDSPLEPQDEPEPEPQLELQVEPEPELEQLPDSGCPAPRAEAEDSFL

[3] = species on record: Homo sapiens; assay: Selectivity ratio of Ki for IP6K2 (unknown origin) to Ki for IP6K1 (unknown origin)
How it was run: (§1)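 Purified IP6K1, IP6K2 and IP6K3 were each tested in an ADP-Glo Max luminescence assay optimized for IP6K, with 1 mM ATP consumed as the kinase reaction proceeds. IC50 values from each isoform were converted to Ki with the Cheng-Prusoff equation, and the Ki ratio versus IP6K1 was taken.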

[4] = target: Mitogen-activated protein kinase 14 (Homo sapiens) (UniProt Q16539); assay: Inhibition of recombinant full length human SAPK2alpha assessed as residual activity at 10 uM using myelin basic protein as substrate incubated for 40 mins in presence of [gamma-33P]ATP at Km concentration by radiometric assay relative to control
Sequence of Mitogen-activated protein kinase 14 (Homo sapiens) (Q16539 whole entry): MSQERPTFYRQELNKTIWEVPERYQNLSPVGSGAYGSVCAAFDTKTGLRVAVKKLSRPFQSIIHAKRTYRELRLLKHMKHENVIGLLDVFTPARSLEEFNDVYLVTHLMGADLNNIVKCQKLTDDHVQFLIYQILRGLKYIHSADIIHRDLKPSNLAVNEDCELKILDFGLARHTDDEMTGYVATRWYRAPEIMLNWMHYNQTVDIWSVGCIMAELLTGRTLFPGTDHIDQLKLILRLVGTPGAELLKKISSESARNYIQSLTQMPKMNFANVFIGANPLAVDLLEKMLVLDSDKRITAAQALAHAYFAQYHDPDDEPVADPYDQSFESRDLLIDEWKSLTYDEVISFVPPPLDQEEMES

[5] = target: Serine/threonine-protein kinase Chk1 (Homo sapiens) (UniProt O14757); assay: Inhibition of human full length recombinant CHK1 assessed as residual activity at 10 uM using KKKVSRSGLYRSP as substrate incubated for 40 mins in presence of [gamma-33P]ATP at Km concentration by radiometric assay relative to control
[6] = target: ALK tyrosine kinase receptor (Homo sapiens) (UniProt Q9UM73); assay: Inhibition of human recombinant ALK (1058 to end residues) assessed as residual activity at 10 uM using KKKSPGEYVNIEF as substrate incubated for 40 mins in presence of [gamma-33P]ATP at Km concentration by radiometric assay relative to control
Sequence of ALK tyrosine kinase receptor (Homo sapiens) (Q9UM73 19-1620 limits assumed): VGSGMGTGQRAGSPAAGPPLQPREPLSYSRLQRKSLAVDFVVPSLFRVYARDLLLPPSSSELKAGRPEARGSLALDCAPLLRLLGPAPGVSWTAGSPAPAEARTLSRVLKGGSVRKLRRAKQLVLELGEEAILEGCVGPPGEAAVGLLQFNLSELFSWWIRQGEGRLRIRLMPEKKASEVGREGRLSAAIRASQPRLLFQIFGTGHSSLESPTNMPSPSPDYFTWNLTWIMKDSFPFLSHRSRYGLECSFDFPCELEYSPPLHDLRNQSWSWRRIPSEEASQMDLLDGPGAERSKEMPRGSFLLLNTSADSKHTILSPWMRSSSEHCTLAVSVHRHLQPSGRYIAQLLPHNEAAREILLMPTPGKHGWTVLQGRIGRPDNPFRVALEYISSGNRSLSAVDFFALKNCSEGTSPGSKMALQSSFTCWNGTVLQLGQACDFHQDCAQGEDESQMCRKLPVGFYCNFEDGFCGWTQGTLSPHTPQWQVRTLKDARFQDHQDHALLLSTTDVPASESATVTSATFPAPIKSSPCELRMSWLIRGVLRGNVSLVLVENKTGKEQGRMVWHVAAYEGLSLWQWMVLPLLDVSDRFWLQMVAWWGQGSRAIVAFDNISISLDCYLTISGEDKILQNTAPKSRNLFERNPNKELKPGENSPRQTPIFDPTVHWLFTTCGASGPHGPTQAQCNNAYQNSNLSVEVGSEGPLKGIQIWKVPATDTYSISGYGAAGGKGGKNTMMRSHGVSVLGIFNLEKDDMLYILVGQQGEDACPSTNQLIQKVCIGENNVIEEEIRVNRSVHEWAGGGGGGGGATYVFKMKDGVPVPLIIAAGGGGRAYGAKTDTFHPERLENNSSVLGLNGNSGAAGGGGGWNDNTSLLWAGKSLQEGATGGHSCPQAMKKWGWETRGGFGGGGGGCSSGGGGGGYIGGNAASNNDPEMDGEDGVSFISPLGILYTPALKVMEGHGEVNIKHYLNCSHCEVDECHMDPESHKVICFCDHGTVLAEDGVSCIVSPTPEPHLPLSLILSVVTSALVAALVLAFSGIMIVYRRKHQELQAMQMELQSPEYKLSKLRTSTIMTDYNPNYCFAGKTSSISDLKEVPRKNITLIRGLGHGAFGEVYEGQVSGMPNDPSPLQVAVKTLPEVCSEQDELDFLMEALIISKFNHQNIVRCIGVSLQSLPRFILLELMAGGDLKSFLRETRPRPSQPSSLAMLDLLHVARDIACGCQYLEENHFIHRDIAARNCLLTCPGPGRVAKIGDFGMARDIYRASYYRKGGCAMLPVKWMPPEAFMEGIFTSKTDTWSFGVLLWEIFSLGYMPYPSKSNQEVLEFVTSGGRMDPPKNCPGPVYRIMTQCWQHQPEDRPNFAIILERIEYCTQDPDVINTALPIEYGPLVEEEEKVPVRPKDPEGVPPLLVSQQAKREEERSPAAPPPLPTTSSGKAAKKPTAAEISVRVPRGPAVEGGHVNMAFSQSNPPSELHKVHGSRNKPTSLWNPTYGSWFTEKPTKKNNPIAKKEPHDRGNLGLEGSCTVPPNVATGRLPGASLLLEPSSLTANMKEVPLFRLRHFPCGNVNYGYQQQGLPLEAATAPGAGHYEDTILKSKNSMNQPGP

[7] = Solubility of compound in pH 7.4 PBS at 100 ug/ml incubated for 2 hrs by LC-MS/MS analysis; type: physicochemical; details: buffer, pH 7.4, 2 h
[8] = target: Tyrosine-protein kinase Fyn (Homo sapiens) (UniProt P06241); assay: Inhibition of human full length recombinant FYN assessed as residual activity at 10 uM using KVEKIGEGTYGVV as substrate incubated for 40 mins in presence of [gamma-33P]ATP at Km concentration by radiometric assay relative to control
[9] = target: Serine/threonine-protein kinase 10 (Homo sapiens) (UniProt O94804); assay: Inhibition of human recombinant LOK (1 to 348 residues) assessed as residual activity at 10 uM using RLGRDKYKTLRQI as substrate incubated for 40 mins in presence of [gamma-33P]ATP at Km concentration by radiometric assay relative to control
[10] = target: Inositol hexakisphosphate kinase 1 (Homo sapiens, UniProt Q92551); assay: Binding affinity to IP6K1 (unknown origin) assessed as change in melting temperature by SYPRO orange dye-based assay
How it was run: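 Thermal shift format. Purified IP6K1 heated across a temperature gradient with the ligand at several concentrations. Binding read as the rise in protein melting temperature, including the maximal Tm shift (TmMax).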

[11] = test system: Glycogen synthase kinase-3 beta (Homo sapiens), P49841 [UNDEFINED MUTATION]; assay: Inhibition of human recombinant GSK3beta H350L mutant (2 to end residues) assessed as residual activity at 10 uM using YRRAAVPPSPSLSR as substrate incubated for 40 mins in presence of [gamma-33P]ATP at Km concentration by radiometric assay relative to control
[12] = test system: Eukaryotic elongation factor 2 kinase (Homo sapiens), O00418 [H23R]; assay: Inhibition of recombinant human eEF2K H23R mutant (2 to end residues) assessed as residual activity at 10 uM using RKKFGESEKTKTK as substrate incubated for 40 mins in presence of [gamma-33P]ATP at Km concentration by radiometric assay relative to control
Sequence of Eukaryotic elongation factor 2 kinase (Homo sapiens), O00418 [H23R] (O00418 whole entry H23R): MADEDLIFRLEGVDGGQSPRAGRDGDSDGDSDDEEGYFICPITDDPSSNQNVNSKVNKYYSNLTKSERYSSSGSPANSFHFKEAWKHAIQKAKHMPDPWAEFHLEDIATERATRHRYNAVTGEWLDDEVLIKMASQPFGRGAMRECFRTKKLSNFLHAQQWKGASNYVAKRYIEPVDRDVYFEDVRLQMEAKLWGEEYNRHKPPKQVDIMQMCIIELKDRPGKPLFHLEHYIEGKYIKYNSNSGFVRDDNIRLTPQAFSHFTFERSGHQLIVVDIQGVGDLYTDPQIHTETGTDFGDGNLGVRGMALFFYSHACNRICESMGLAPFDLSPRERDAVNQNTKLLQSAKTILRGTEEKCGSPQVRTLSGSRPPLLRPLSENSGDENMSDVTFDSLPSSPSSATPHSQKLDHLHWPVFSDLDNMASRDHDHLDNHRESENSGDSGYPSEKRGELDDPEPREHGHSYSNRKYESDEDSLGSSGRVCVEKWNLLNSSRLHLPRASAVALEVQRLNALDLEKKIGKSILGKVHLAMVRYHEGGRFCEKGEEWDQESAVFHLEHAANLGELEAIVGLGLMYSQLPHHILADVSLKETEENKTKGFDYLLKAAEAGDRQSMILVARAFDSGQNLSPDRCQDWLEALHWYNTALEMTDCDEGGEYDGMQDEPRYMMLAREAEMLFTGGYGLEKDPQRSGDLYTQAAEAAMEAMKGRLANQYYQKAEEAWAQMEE

[13] = target: T1, Inositol hexakisphosphate kinase 2 (Homo sapiens, UniProt Q9UHH9); assay: Inhibition of IP6K2 (unknown origin) incubated for 30 mins using IP6 as substrate in presence of ATP by ADP-Glo reagent based luminescence assay
T1 sequence (Q9UHH9 whole entry): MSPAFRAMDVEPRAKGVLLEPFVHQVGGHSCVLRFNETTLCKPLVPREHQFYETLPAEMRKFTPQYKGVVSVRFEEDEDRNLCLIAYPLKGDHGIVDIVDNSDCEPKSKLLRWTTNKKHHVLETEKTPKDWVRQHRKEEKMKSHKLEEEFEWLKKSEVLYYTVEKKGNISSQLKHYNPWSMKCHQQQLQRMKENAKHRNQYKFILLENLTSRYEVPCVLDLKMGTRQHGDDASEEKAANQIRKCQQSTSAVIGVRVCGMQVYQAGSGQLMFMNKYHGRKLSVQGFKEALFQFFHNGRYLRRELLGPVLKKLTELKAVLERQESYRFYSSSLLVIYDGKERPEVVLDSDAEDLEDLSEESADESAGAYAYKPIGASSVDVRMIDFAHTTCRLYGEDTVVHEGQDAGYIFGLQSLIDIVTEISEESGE
How it was run: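 Luminescent ADP-Glo Max format adapted for IP6K, with purified enzyme and ATP at 1 mM, which is consumed as the kinase reaction proceeds. IC50 taken from the resulting inhibition data.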

[14] = target: Mitogen-activated protein kinase kinase kinase 9 (Homo sapiens) (UniProt P80192); assay: Inhibition of recombinant human MLK1 (134 to 414 residues) assessed as residual activity at 10 uM using casein as substrate incubated for 40 mins in presence of [gamma-33P]ATP at Km concentration by radiometric assay relative to control
[15] = target: T1, Inositol hexakisphosphate kinase 2; assay: Inhibition of IP6K2 (unknown origin) in presence of ATP at Km concentration by Cheng-Prusoff equation analysis
How it was run: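 Purified IP6K isoforms run in the ADP-Glo Max kinase assay with 1 mM ATP. Measured IC50 values converted to Ki with the Cheng-Prusoff equation.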

[16] = target: Mitogen-activated protein kinase kinase kinase 5 (Homo sapiens) (UniProt Q99683); assay: Inhibition of recombinant human ASK1 (649 to 946 residues) assessed as residual activity at 10 uM using myelin basic protein as substrate incubated for 40 mins in presence of [gamma-33P]ATP at Km concentration by radiometric assay relative to control
[17] = target: 5'-AMP-activated protein kinase catalytic subunit alpha-1 (Homo sapiens) (UniProt Q13131); assay: Inhibition of human full length recombinant AMPKalpha1 assessed as residual activity at 10 uM using AMARAASAAALAR as substrate incubated for 40 mins in presence of [gamma-33P]ATP at Km concentration by radiometric assay relative to control
[18] = target: Serine/threonine-protein kinase 17A (Homo sapiens) (UniProt Q9UEE5); assay: Inhibition of human full length recombinant DRAK1 assessed as residual activity at 10 uM using KKLNRTLSFAEPG as substrate incubated for 40 mins in presence of [gamma-33P]ATP at Km concentration by radiometric assay relative to control
[19] = Half life in rat microsomes at 1 uM in presence of NADPH; type: ADME, Microsome
[20] = target: Protein kinase C alpha type (Homo sapiens) (UniProt P17252); assay: Inhibition of recombinant full length human PKCalpha assessed as residual activity at 10 uM using histone H1 as substrate incubated for 40 mins in presence of [gamma-33P]ATP at Km concentration by radiometric assay relative to control
[21] = species on record: Homo sapiens; assay: Selectivity ratio of Ki for IP6K3 (unknown origin) to Ki for IP6K1 (unknown origin); how it was run: as §1
[22] = target: Tyrosine-protein kinase JAK2 (Homo sapiens) (UniProt O60674); assay: Inhibition of human recombinant JAK2 (808 to end residues) assessed as residual activity at 10 uM using KTFCGTPEYLAPE as substrate incubated for 40 mins in presence of [gamma-33P]ATP at Km concentration by radiometric assay relative to control

## COc1ccc2c(CCNc3nc(NCc4ccc(=O)[nH]c4)c4nc[nH]c4n3)c[nH]c2c1
[1]
  Activity: 45%
[2]
  Activity: 101%
[3]
  Ratio Ki: 24.4
[4]
  Activity: 92%
[5]
  Activity: 91%
[6]
  Activity: 88%
[7]
  solubility: 51 µg/mL (≈ 118 µM)
[8]
  Activity: 84%
[9]
  Activity: 97%
[10]
  ΔTm: 6.6 °C
[11]
  Activity: 63%
[12]
  Activity: 46%
[13]
  IC50: 20 µM
[14]
  Activity: 24%
[15]
  Ki: 4.88 µM
[16]
  Activity: 72%
[17]
  Activity: 97%
[18]
  Activity: 69%
[19]
  t1/2: 38 min
[20]
  Activity: 86%
[21]
  Ratio Ki: 48.1
[22]
  Activity: 96%
